Test results taken from ChEMBL document CHEMBL2429794, “Tuning the antibacterial activity of amphiphilic neamine derivatives and comparison to paromamine homologues” (J Med Chem, 2013).
Converted amounts (≈) assume the structure as drawn.

What was measured:
Pseudomonas aeruginosa [1] = assay: Antibacterial activity against Pseudomonas aeruginosa PA22 (PT629) expressing MexXY after 24 hrs by geometric microdilution method; assay type: functional
Klebsiella pneumoniae = assay: Antibacterial activity against Klebsiella pneumoniae ATCC 700603 after 24 hrs by geometric microdilution method; assay type: functional; conditions: ATCC 700603, 24 h
Escherichia coli [2] = assay: Antibacterial activity against Escherichia coli PAZ505H8101 expressing AAC6'-1B after 24 hrs by geometric microdilution method; assay type: functional; conditions: PAZ505H8101, 24 h
Acinetobacter lwoffii [3] = assay: Antibacterial activity against Acinetobacter lwoffii AI.88-483 expressing APH3'-6A after 24 hrs by geometric microdilution method; assay type: functional; conditions: AI.88-483, 24 h
Staphylococcus aureus [4] = assay: Antibacterial activity against Staphylococcus aureus expressing aminoglycoside-6'-N-acetyltransferase/2''-O-phosphoryltransferase after 24 hrs by geometric microdilution method; assay type: functional
Summary of the method: (§1)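 Broth cultures were incubated in plates at 37 °C, and growth was read as absorbance at 650 nm after 1, 4, 7 and 24 h. Ampicillin (16 mg/L) was the positive control and DMSO the negative control. Each MIC (μg/mL) is the average of at least three determinations.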

Staphylococcus aureus [5] = assay: Antibacterial activity against vancomycin-resistant Staphylococcus aureus VRS2 after 24 hrs by geometric microdilution method; assay type: functional; conditions: VRS2, 24 h; summary of the method: as §1
Staphylococcus aureus [6] = assay: Antibacterial activity against Staphylococcus aureus expressing aminoglycoside-3'-O-phosphoryltransferase after 24 hrs by geometric microdilution method; assay type: functional; summary of the method: as §1
Escherichia coli [7] = assay: microbe, parasite or virus in culture; conditions: ATCC 25922, 24 h
Pseudomonas aeruginosa [8] = assay: Antibacterial activity against Pseudomonas aeruginosa F03 expressing AAC6'-2A after 24 hrs by geometric microdilution method; assay type: functional; conditions: F03, 24 h
Pseudomonas aeruginosa [9] = assay: Antibacterial activity against Pseudomonas aeruginosa ATCC 27853 after 24 hrs by geometric microdilution method; assay type: functional; conditions: ATCC 27853, 24 h
Escherichia coli [10] = assay: Antibacterial activity against Escherichia coli L58058.1 expressing ANT2''-1A after 24 hrs by geometric microdilution method; assay type: functional; conditions: L58058.1, 24 h
Acinetobacter lwoffii [11] = assay: Antibacterial activity against Acinetobacter lwoffii ATCC 17925 after 24 hrs by geometric microdilution method; assay type: functional; conditions: ATCC 17925, 24 h
Staphylococcus aureus [12] = assay: Antibacterial activity against Staphylococcus aureus expressing aminoglycoside-[…] after 24 hrs by geometric microdilution method; assay type: functional; summary of the method: as §1
Staphylococcus aureus [13] = assay: microbe, parasite or virus in culture; conditions: ATCC 25923, 24 h
Staphylococcus aureus [14] = assay: Antibacterial activity against healthcare-acquired methicillin-resistant Staphylococcus aureus ATCC 33592 after 24 hrs by geometric microdilution method; assay type: functional; conditions: ATCC 33592, 24 h; summary of the method: as §1
Staphylococcus aureus [15] = assay: Antibacterial activity against fluoroquinolone-resistant Staphylococcus aureus 1199B expressing NorA efflux pump after 24 hrs by geometric microdilution method; assay type: functional; summary of the method: as §1
Staphylococcus aureus [16] = assay: Antibacterial activity against 14- and 15-membered macrolide-resistant Staphylococcus aureus expressing MsrA efflux pump after 24 hrs by geometric microdilution method; assay type: functional; summary of the method: as §1

With `CCCCO[C@@H]1[C@@H](N)[C@@H](O[C@H]2[C@H](O)[C@@H](OCCCC)[C@H](N)C[C@@H]2N)O[C@H](CN)[C@H]1OCCCC` the MIC (Pseudomonas aeruginosa [1]) was > 128 µg/mL, the MIC (Klebsiella pneumoniae) was > 128 µg/mL and the MIC (Escherichia coli [2]) was > 128 µg/mL. The MIC (Acinetobacter lwoffii [3]) was > 128 µg/mL, the MIC (Staphylococcus aureus [4]) was > 128 µg/mL and the MIC (Staphylococcus aureus [5]) was > 128 µg/mL. For the same molecule, the MIC (Staphylococcus aureus [6]) was > 128 µg/mL, the MIC (Escherichia coli [7]) was > 128 µg/mL and the MIC (Pseudomonas aeruginosa [8]) was > 128 µg/mL. The MIC (Pseudomonas aeruginosa [9]) was > 128 µg/mL, the MIC (Escherichia coli [10]) was > 128 µg/mL and the MIC (Acinetobacter lwoffii [11]) was > 128 µg/mL. The MIC (Staphylococcus aureus [12]) was > 128 µg/mL, the MIC (Staphylococcus aureus [13]) was > 128 µg/mL and the MIC (Staphylococcus aureus [14]) was > 128 µg/mL. The MIC (Staphylococcus aureus [15]) was > 128 µg/mL.

With `NC[C@H]1O[C@H](O[C@H]2[C@H](O)[C@@H](OCc3ccc4ccccc4n3)[C@H](N)C[C@@H]2N)[C@H](N)[C@@H](OCc2ccc3ccccc3n2)[C@@H]1OCc1ccc2ccccc2n1` the MIC (Pseudomonas aeruginosa [1]) was > 128 µg/mL, the MIC (Klebsiella pneumoniae) was > 128 µg/mL and the MIC (Escherichia coli [2]) was > 128 µg/mL. The MIC (Acinetobacter lwoffii [3]) was > 128 µg/mL, the MIC (Staphylococcus aureus [4]) was 128 µg/mL (≈ 172 µM) and the MIC (Staphylococcus aureus [5]) was 64 µg/mL (≈ 85.8 µM). The MIC (Staphylococcus aureus [6]) was 64 µg/mL (≈ 85.8 µM), the MIC (Escherichia coli [7]) was > 128 µg/mL and the MIC (Pseudomonas aeruginosa [8]) was > 128 µg/mL. The MIC (Pseudomonas aeruginosa [9]) was > 128 µg/mL, the MIC (Escherichia coli [10]) was > 128 µg/mL and the MIC (Acinetobacter lwoffii [11]) was 128 µg/mL (≈ 172 µM). The MIC (Staphylococcus aureus [12]) was > 128 µg/mL, the MIC (Staphylococcus aureus [13]) was 128 µg/mL (≈ 172 µM) and the MIC (Staphylococcus aureus [14]) was 64 µg/mL (≈ 85.8 µM). For the same molecule, the MIC (Staphylococcus aureus [15]) was > 128 µg/mL.

For `NC[C@H]1O[C@H](O[C@H]2[C@H](O)[C@@H](OCc3ccccc3)[C@H](N)C[C@@H]2N)[C@H](N)[C@@H](OCc2ccccc2)[C@@H]1O`, the MIC (Staphylococcus aureus [4]) was > 128 µg/mL, the MIC (Staphylococcus aureus [6]) was > 128 µg/mL and the MIC (Staphylococcus aureus [12]) was > 128 µg/mL. For the same molecule, the MIC (Staphylococcus aureus [13]) was > 128 µg/mL and the MIC (Staphylococcus aureus [15]) was > 128 µg/mL.

`NC[C@H]1O[C@H](O[C@H]2[C@H](O)[C@@H](OCCCc3ccc4ccccc4c3)[C@H](N)C[C@@H]2N)[C@H](N)[C@@H](OCCCc2ccc3ccccc3c2)[C@@H]1OCCCc1ccc2ccccc2c1` gave an MIC (Pseudomonas aeruginosa [1]) of 128 µg/mL (≈ 155 µM), an MIC (Escherichia coli [2]) of 32 µg/mL (≈ 38.7 µM) and an MIC (Staphylococcus aureus [16]) of 32 µg/mL (≈ 38.7 µM). The MIC (Staphylococcus aureus [4]) was 64 µg/mL (≈ 77.4 µM), the MIC (Staphylococcus aureus [5]) was > 128 µg/mL and the MIC (Staphylococcus aureus [6]) was 32 µg/mL (≈ 38.7 µM). The MIC (Escherichia coli [7]) was 128 µg/mL (≈ 155 µM), the MIC (Pseudomonas aeruginosa [8]) was 64 µg/mL (≈ 77.4 µM) and the MIC (Pseudomonas aeruginosa [9]) was 128 µg/mL (≈ 155 µM). The MIC (Escherichia coli [10]) was > 128 µg/mL, the MIC (Staphylococcus aureus [12]) was 128 µg/mL (≈ 155 µM) and the MIC (Staphylococcus aureus [13]) was > 128 µg/mL. The MIC (Staphylococcus aureus [14]) was 128 µg/mL (≈ 155 µM) and the MIC (Staphylococcus aureus [15]) was > 128 µg/mL.

`CCCCCCCCCCCCCCCCCCO[C@@H]1[C@@H](N)[C@@H](O[C@H]2[C@H](O)[C@@H](O)[C@H](N)C[C@@H]2N)O[C@H](CN)[C@H]1O` was tested, and the MIC (Staphylococcus aureus [4]) was > 128 µg/mL, the MIC (Staphylococcus aureus [6]) was > 128 µg/mL and the MIC (Staphylococcus aureus [12]) was > 128 µg/mL. The MIC (Staphylococcus aureus [13]) was > 128 µg/mL and the MIC (Staphylococcus aureus [15]) was > 128 µg/mL.

In the case of `CCCCO[C@@H]1[C@@H](N)[C@@H](O[C@H]2[C@H](O)[C@@H](OCCCC)[C@H](N)C[C@@H]2N)O[C@H](CN)[C@H]1O`, the MIC (Pseudomonas aeruginosa [1]) is reported as > 128 µg/mL, the MIC (Klebsiella pneumoniae) is reported as > 128 µg/mL and the MIC (Escherichia coli [2]) is reported as > 128 µg/mL. The MIC (Acinetobacter lwoffii [3]) was > 128 µg/mL, the MIC (Staphylococcus aureus [4]) was 128 µg/mL (≈ 295 µM) and the MIC (Staphylococcus aureus [5]) was > 128 µg/mL. The MIC (Staphylococcus aureus [6]) was > 128 µg/mL, the MIC (Escherichia coli [7]) was > 128 µg/mL and the MIC (Pseudomonas aeruginosa [8]) was > 128 µg/mL. For the same molecule, the MIC (Pseudomonas aeruginosa [9]) was > 128 µg/mL, the MIC (Escherichia coli [10]) was > 128 µg/mL and the MIC (Acinetobacter lwoffii [11]) was 64 µg/mL (≈ 147 µM). The MIC (Staphylococcus aureus [12]) was > 128 µg/mL, the MIC (Staphylococcus aureus [13]) was > 128 µg/mL and the MIC (Staphylococcus aureus [14]) was > 128 µg/mL. For the same molecule, the MIC (Staphylococcus aureus [15]) was > 128 µg/mL.

With `N[C@H]1[C@@H](O[C@H]2[C@H](O)[C@@H](O)[C@H](N)C[C@@H]2N)O[C@H](CO)[C@@H](O)[C@@H]1O` [PAROMAMINE] the MIC (Pseudomonas aeruginosa [1]) was > 128 µg/mL, the MIC (Escherichia coli [2]) was > 128 µg/mL and the MIC (Staphylococcus aureus [16]) was > 128 µg/mL. The MIC (Staphylococcus aureus [4]) was > 128 µg/mL, the MIC (Staphylococcus aureus [5]) was > 128 µg/mL and the MIC (Staphylococcus aureus [6]) was > 128 µg/mL. The MIC (Escherichia coli [7]) was > 128 µg/mL, the MIC (Pseudomonas aeruginosa [8]) was > 128 µg/mL and the MIC (Pseudomonas aeruginosa [9]) was > 128 µg/mL. For the same molecule, the MIC (Escherichia coli [10]) was > 128 µg/mL, the MIC (Staphylococcus aureus [12]) was > 128 µg/mL and the MIC (Staphylococcus aureus [13]) was 32 µg/mL (≈ 99 µM). The MIC (Staphylococcus aureus [14]) was > 128 µg/mL and the MIC (Staphylococcus aureus [15]) was > 128 µg/mL.

`CCCCCCCCCCCCCCCCCCO[C@@H]1[C@@H](O)[C@H](O[C@H]2O[C@H](CN)[C@@H](O)[C@H](O)[C@H]2N)[C@@H](N)C[C@H]1N` was tested, and the MIC (Staphylococcus aureus [4]) was > 256 µg/mL, the MIC (Staphylococcus aureus [6]) was > 256 µg/mL and the MIC (Staphylococcus aureus [12]) was > 256 µg/mL. For the same molecule, the MIC (Staphylococcus aureus [13]) was > 128 µg/mL, the MIC (Staphylococcus aureus [14]) was > 128 µg/mL and the MIC (Staphylococcus aureus [15]) was > 256 µg/mL.

For `CCCCCCCCCCCCCCCCCCO[C@@H]1[C@@H](N)[C@@H](O[C@H]2[C@H](O)[C@@H](OCCCCCCCCCCCCCCCCCC)[C@H](N)C[C@@H]2N)O[C@H](CN)[C@H]1O`, the MIC (Pseudomonas aeruginosa [1]) was > 128 µg/mL, the MIC (Escherichia coli [2]) was > 128 µg/mL and the MIC (Staphylococcus aureus [16]) was > 128 µg/mL. The MIC (Staphylococcus aureus [4]) was 256 µg/mL (≈ 309 µM), the MIC (Staphylococcus aureus [5]) was > 128 µg/mL and the MIC (Staphylococcus aureus [6]) was 128 µg/mL (≈ 155 µM). For the same molecule, the MIC (Escherichia coli [7]) was > 128 µg/mL, the MIC (Pseudomonas aeruginosa [8]) was > 128 µg/mL and the MIC (Pseudomonas aeruginosa [9]) was > 128 µg/mL. For the same molecule, the MIC (Escherichia coli [10]) was > 128 µg/mL, the MIC (Staphylococcus aureus [12]) was 256 µg/mL (≈ 309 µM) and the MIC (Staphylococcus aureus [13]) was > 128 µg/mL. For the same molecule, the MIC (Staphylococcus aureus [14]) was > 128 µg/mL and the MIC (Staphylococcus aureus [15]) was > 128 µg/mL.
